Measurements: ChEMBL document CHEMBL3091412, “Discovery of an irreversible HCV NS5B polymerase inhibitor” (Bioorg Med Chem Lett, 2013)

Key:
[1] = AUC in fed Sprague-Dawley rat at 30 mg/kg, po; format: ADME, organism-based; set-up: dose 30 mg/kg, route oral; conditions: plasma
How it was run: (§1)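 Given orally as crystalline sodium salt to fed male Sprague Dawley rats (30–500 mg/kg) or fed male Cynomolgus monkeys (10–100 mg/kg) to assess dose exposure; plasma AUC and Cmax determined.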

Cytochrome P450 2C9 [2] = molecular target: T1, Cytochrome P450 2C9 (Homo sapiens, UniProt P11712); assay: Inhibition of CYP2C9 in human liver microsomes measured after compound pre-incubation; format: ADME
T1 sequence (P11712 whole entry): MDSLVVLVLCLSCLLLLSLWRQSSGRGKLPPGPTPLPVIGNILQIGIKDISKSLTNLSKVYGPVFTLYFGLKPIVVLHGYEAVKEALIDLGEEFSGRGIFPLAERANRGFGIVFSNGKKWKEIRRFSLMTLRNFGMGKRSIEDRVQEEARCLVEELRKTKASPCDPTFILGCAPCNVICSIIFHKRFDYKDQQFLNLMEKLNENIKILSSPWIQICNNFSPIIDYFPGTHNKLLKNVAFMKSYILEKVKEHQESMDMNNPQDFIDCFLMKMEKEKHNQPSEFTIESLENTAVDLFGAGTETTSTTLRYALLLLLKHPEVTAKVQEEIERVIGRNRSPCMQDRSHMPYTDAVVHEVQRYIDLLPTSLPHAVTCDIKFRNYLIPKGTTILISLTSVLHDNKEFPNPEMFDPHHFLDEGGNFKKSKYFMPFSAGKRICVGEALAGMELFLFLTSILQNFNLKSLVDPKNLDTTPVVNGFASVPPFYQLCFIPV
How it was run: (§2)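 Human liver microsomes; CYP inhibition measured with compound added concurrently or after pre-incubation; concentration inhibiting 50% of enzyme activity determined.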

[3] = Drug excretion in cynomolgus monkey bile assessed as parent compound administered as single oral dose; format: ADME, Macaca fascicularis; conditions: read-out: Drug excretion
How it was run: (§3)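 Radiolabeled [3H] compound given as single oral dose to monkey; bile and urine excretion and metabolites profiled, including parent fraction in bile and glutathione or sulfate conjugates.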

Cytochrome P450 2D6 [4] = molecular target: T2, Cytochrome P450 2D6 (Homo sapiens, UniProt P10635); assay: Inhibition of CYP2D6 in human liver microsomes measured after compound pre-incubation; format: ADME; how it was run: as §2
T2 sequence (P10635 whole entry): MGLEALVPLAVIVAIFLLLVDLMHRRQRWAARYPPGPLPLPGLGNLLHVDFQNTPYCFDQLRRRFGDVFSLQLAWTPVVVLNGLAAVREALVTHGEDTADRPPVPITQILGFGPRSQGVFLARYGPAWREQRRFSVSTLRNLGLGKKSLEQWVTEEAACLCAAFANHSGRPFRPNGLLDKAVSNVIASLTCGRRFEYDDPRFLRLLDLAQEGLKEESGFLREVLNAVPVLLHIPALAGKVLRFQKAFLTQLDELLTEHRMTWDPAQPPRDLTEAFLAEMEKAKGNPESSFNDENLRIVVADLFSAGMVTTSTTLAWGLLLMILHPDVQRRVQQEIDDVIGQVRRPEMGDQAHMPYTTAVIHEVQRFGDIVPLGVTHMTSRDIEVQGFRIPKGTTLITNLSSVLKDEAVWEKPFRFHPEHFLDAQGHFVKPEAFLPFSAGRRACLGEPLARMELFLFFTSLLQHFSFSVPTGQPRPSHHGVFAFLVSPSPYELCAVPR

Cytochrome P450 2C19 [5] = molecular target: T3, Cytochrome P450 2C19 (Homo sapiens, UniProt P33261); assay: Inhibition of […] in human liver microsomes measured after concurrent incubation; format: ADME
T3 sequence (P33261 whole entry): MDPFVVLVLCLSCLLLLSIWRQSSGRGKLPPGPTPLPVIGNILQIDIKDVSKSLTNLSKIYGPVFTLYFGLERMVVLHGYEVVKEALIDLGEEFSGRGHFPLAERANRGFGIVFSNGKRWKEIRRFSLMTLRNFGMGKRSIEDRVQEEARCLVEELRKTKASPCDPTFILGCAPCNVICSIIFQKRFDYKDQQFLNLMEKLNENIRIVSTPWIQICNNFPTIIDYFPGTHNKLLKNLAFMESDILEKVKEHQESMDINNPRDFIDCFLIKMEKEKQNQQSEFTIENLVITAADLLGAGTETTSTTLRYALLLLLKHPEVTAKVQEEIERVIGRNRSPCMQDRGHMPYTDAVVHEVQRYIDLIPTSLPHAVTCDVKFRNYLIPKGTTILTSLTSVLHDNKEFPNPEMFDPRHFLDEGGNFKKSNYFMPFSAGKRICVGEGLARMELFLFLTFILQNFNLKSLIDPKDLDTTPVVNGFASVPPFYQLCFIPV

Salmonella typhimurium [6] = assay: Induction of mutagenicity in Salmonella Typhimurium TA 97a by mini-Ames assay; format: toxicity, organism-based; conditions: salmonella enterica subsp. enterica serovar typhimurium
How it was run: (§4)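 Mini-Ames mutagenicity test against Salmonella strains TA 97a, TA 100 and TA 102.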

Salmonella typhimurium [7] = assay: Induction of mutagenicity in Salmonella Typhimurium TA 100 by mini-Ames assay; format: toxicity, organism-based; conditions: salmonella enterica subsp. enterica serovar typhimurium; how it was run: as §4
Cytochrome P450 1A2 [8] = molecular target: T4, Cytochrome P450 1A2 (Homo sapiens, UniProt P05177); assay: Inhibition of CYP1A2 in human liver microsomes measured after concurrent incubation; format: ADME; how it was run: as §2
T4 sequence (P05177 whole entry): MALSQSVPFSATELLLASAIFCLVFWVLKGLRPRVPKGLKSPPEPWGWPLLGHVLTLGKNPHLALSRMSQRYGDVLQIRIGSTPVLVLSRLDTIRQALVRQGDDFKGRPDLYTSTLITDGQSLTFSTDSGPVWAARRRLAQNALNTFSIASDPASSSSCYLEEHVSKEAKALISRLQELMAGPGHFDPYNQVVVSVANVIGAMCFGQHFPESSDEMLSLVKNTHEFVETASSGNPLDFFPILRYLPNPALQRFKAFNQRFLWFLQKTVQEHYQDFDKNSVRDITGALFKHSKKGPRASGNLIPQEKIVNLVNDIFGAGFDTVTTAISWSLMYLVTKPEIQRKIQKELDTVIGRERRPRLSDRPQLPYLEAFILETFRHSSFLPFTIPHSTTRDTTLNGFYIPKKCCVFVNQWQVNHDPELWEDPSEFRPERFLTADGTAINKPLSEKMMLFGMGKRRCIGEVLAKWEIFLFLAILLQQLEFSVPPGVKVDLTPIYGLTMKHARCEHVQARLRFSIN

Cytochrome P450 2C8 [9] = molecular target: T5, Cytochrome P450 2C8 (Homo sapiens, UniProt P10632); assay: Inhibition of CYP2C8 in human liver microsomes measured after compound pre-incubation; format: ADME; how it was run: as §2
T5 sequence (P10632 whole entry): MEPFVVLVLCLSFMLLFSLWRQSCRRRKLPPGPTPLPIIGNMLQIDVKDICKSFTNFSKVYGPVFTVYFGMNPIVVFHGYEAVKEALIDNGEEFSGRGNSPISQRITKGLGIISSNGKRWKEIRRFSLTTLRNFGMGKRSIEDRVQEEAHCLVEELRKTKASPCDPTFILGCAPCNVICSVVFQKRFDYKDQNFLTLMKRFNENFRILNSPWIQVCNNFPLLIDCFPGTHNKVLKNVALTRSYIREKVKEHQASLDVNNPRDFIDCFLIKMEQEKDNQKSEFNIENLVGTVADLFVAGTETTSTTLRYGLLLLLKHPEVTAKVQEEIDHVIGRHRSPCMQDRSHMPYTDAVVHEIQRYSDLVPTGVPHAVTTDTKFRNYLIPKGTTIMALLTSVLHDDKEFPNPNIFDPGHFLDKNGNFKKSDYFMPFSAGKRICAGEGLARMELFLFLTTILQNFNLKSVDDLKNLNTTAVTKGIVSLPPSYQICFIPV

Cytochrome P450 2C9 [10] = molecular target: T1, Cytochrome P450 2C9; assay: Inhibition of CYP2C9 in human liver microsomes measured after concurrent incubation; format: ADME; how it was run: as §2
Cytochrome P450 2C19 [11] = molecular target: T3, Cytochrome P450 2C19; assay: Inhibition of […] in human liver microsomes measured after compound pre-incubation; format: ADME
[12] = Cmax in fed Sprague-Dawley rat at 250 mg/kg, po; format: ADME, organism-based; set-up: dose 250 mg/kg, route oral; conditions: in vivo; how it was run: as §1
Hepatitis C virus = assay: Antiviral activity against HCV Con1 in eplicon cells after 3 days by RT-PCR analysis; format: functional, organism-based, Hepacivirus hominis; conditions: isolate Con1, 72 h
How it was run: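 HCV 1b-Con1 replicon cells seeded at 5000 cells/well one day before treatment; inhibitor in DMSO added as 10 serial twofold dilutions in duplicate (final 0.5% DMSO, 5% FBS). Harvested 3 days post dosing; replicon RNA quantified by real-time RT-PCR (Taqman), GAPDH RNA as endogenous control; EC50 calculated.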

[13] = Irreversible inhibition of HCV1b NS5B delta21 polymerase by radiolabeled nucleotide incorporation assay; set-up: species or system Hepatitis C virus subtype 1b
Rattus norvegicus [14] = assay: Toxicity in rat assessed as soft and mucoid stool at 1000 to 2000 mg/kg measured up to 1 day; format: organism-based; set-up: dose 1000-2000 mg/kg; conditions: in vivo, 24 h
How it was run: (§5)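 Single-dose rat toxicity study with dose groups of 250, 500, 1000 and 2000 mg/kg. Animals were monitored for clinical signs of toxicity, including stool appearance, and for mortality.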

hERG (KCNH2) = hERG (KCNH2) (Homo sapiens, UniProt Q12809); assay: Inhibition of human ERG at 2 uM by voltage clamp assay
hERG (KCNH2), sequence (Q12809 whole entry): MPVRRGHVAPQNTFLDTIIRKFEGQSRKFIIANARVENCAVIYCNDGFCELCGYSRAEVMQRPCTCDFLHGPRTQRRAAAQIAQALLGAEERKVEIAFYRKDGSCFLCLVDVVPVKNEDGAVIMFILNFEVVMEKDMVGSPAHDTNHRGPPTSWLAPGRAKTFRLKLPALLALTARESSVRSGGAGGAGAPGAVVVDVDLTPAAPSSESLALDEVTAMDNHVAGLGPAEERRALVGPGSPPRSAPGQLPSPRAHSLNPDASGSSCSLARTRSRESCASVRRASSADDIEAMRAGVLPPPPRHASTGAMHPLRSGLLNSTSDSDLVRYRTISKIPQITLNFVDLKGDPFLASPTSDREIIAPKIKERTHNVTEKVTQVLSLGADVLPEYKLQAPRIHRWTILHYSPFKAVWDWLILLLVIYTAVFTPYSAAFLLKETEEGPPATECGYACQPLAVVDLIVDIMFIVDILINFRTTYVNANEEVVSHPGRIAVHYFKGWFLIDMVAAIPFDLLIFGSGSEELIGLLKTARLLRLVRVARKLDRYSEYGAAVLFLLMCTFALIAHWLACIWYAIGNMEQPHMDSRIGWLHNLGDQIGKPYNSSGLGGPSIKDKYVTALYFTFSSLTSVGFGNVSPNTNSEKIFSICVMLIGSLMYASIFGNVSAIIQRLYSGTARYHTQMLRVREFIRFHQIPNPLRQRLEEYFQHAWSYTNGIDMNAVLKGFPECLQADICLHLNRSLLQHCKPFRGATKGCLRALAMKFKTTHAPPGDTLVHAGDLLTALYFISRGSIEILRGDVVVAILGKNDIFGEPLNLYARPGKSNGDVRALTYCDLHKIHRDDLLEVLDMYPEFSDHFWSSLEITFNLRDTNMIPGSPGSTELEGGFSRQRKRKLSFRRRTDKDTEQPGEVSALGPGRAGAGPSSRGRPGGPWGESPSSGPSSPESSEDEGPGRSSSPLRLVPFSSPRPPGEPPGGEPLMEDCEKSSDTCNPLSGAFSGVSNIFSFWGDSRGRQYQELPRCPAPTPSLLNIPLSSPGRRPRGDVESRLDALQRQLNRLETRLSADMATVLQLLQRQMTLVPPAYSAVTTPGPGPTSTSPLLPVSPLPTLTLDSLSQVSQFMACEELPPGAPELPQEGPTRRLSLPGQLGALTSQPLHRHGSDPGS

Rattus norvegicus [15] = assay: Toxicity in rat at 10 to 500 mg/kg measured up to 2 weeks; format: organism-based; set-up: dose 10-500 mg/kg; conditions: in vivo, 336 h
Cytochrome P450 1A2 [16] = molecular target: T4, Cytochrome P450 1A2; assay: Inhibition of CYP1A2 in human liver microsomes measured after compound pre-incubation; format: ADME; how it was run: as §2
Cytochrome P450 2D6 [17] = molecular target: T2, Cytochrome P450 2D6; assay: Inhibition of CYP2D6 in human liver microsomes measured after concurrent incubation; format: ADME; how it was run: as §2
Cytochrome P450 3A4 [18] = molecular target: T6, Cytochrome P450 3A4 (Homo sapiens, UniProt P08684); assay: Inhibition of CYP3A4 in human liver microsomes measured after concurrent incubation; format: ADME; how it was run: as §2
T6 sequence (P08684 whole entry): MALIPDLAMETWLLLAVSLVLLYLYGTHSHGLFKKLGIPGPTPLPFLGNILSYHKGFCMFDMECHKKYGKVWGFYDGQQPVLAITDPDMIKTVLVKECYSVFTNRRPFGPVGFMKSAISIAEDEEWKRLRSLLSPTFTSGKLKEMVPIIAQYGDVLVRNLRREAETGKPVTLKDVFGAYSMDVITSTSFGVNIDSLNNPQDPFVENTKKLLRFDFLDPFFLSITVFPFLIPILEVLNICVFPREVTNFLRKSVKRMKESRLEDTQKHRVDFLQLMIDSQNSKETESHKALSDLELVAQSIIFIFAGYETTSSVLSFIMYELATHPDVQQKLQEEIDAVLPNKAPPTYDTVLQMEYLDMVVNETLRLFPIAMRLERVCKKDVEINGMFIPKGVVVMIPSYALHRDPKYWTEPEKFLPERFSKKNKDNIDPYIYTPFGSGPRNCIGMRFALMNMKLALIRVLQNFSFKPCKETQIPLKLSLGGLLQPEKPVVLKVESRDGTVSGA

[19] = Cmax in fed cynomolgus monkey at 10 mg/kg, po; format: ADME, organism-based, Macaca fascicularis; set-up: dose 10 mg/kg, route oral; conditions: in vivo; how it was run: as §1
Cytochrome P450 2D4 [20] = molecular target: T7, Cytochrome P450 2D4 (Rattus norvegicus, UniProt Q64680); assay: Inhibition of rat CYP2D4 measured after compound pre-incubation; format: ADME
T7 sequence (Q64680 whole entry): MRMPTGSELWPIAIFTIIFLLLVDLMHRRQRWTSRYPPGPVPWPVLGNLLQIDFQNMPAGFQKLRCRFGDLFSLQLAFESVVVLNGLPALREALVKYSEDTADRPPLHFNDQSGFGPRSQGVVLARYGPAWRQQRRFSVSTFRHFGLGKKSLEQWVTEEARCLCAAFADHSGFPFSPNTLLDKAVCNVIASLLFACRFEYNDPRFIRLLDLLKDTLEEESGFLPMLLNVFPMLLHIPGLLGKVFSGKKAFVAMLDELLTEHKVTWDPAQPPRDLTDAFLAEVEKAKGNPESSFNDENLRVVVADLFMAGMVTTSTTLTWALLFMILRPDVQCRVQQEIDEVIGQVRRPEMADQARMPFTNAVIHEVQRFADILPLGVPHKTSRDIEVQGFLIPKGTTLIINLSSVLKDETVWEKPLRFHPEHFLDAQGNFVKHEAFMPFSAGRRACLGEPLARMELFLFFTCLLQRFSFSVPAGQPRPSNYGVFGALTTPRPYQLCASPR

[21] = AUC in fed cynomolgus monkey at 30 mg/kg, po; format: ADME, organism-based, Macaca fascicularis; set-up: dose 30 mg/kg, route oral; conditions: plasma; how it was run: as §1
[22] = Cmax in fed Sprague-Dawley rat at 100 mg/kg, po; format: ADME, organism-based; set-up: dose 100 mg/kg, route oral; conditions: in vivo; how it was run: as §1
[23] = Cmax in fed Sprague-Dawley rat at 30 mg/kg, po; format: ADME, organism-based; set-up: dose 30 mg/kg, route oral; conditions: in vivo; how it was run: as §1
Salmonella typhimurium [24] = assay: Induction of mutagenicity in Salmonella Typhimurium TA 102 by mini-Ames assay; format: toxicity, organism-based; conditions: salmonella enterica subsp. enterica serovar typhimurium; how it was run: as §4
Rattus norvegicus [25] = assay: Toxicity in rat assessed as mortality at 250 to 2000 mg/kg measured up to 1 day; format: organism-based; set-up: dose 250-2000 mg/kg; conditions: in vivo, 24 h; how it was run: as §5
[26] = Cmax in fed cynomolgus monkey at 30 mg/kg, po; format: ADME, organism-based, Macaca fascicularis; set-up: dose 30 mg/kg, route oral; conditions: in vivo; how it was run: as §1
Cytochrome P450 2C8 [27] = molecular target: T5, Cytochrome P450 2C8; assay: Inhibition of CYP2C8 in human liver microsomes measured after concurrent incubation; format: ADME; how it was run: as §2
[28] = AUC in fed Sprague-Dawley rat at 250 mg/kg, po; format: ADME, organism-based; set-up: dose 250 mg/kg, route oral; conditions: plasma; how it was run: as §1
[29] = AUC in fed Sprague-Dawley rat at 500 mg/kg, po; format: ADME, organism-based; set-up: dose 500 mg/kg, route oral; conditions: plasma; how it was run: as §1
Cynomolgus monkey [30] = assay: Drug metabolism in cynomolgus monkey assessed as sulfate conjugate formation administered as single oral dose; format: ADME, organism-based, Macaca fascicularis; conditions: in vivo; how it was run: as §3
Cytochrome P450 3A4 [31] = molecular target: T6, Cytochrome P450 3A4; assay: Inhibition of CYP3A4 in human liver microsomes measured after compound pre-incubation; format: ADME; how it was run: as §2
[32] = AUC in fed Sprague-Dawley rat at 100 mg/kg, po; format: ADME, organism-based; set-up: dose 100 mg/kg, route oral; conditions: plasma; how it was run: as §1
Cynomolgus monkey [33] = assay: Drug metabolism in cynomolgus monkey assessed as glutathione conjugate formation administered as single oral dose; format: ADME, organism-based, Macaca fascicularis; conditions: in vivo; how it was run: as §3
[34] = AUC in fed cynomolgus monkey at 10 mg/kg, po; format: ADME, organism-based, Macaca fascicularis; set-up: dose 10 mg/kg, route oral; conditions: plasma; how it was run: as §1
Cytochrome P450 2D4 [35] = molecular target: T7, Cytochrome P450 2D4; assay: Inhibition of rat CYP2D4 measured after concurrent incubation; format: ADME
[36] = Cmax in fed Sprague-Dawley rat at 500 mg/kg, po; format: ADME, organism-based; set-up: dose 500 mg/kg, route oral; conditions: in vivo; how it was run: as §1
[37] = Cmax in fed cynomolgus monkey at 100 mg/kg, po; format: ADME, organism-based, Macaca fascicularis; set-up: dose 100 mg/kg, route oral; conditions: in vivo; how it was run: as §1
[38] = AUC in fed cynomolgus monkey at 100 mg/kg, po; format: ADME, organism-based, Macaca fascicularis; set-up: dose 100 mg/kg, route oral; conditions: plasma; how it was run: as §1

Cc1cc2c(-c3ccc[nH]c3=O)c(C(=O)O)n(Cc3cc4ccccc4nc3Cl)c2cc1F
AUC [1]: 176 µM·h | IC50 (Cytochrome P450 2C9 [2]): > 50 µM | dose excreted [3]: 81% | IC50 (Cytochrome P450 2D6 [4]): > 50 µM | IC50 (Cytochrome P450 2C19 [5]): > 50 µM | Activity (Salmonella typhimurium [6]): Non-toxic | Activity (Salmonella typhimurium [7]): Non-toxic | IC50 (Cytochrome P450 1A2 [8]): > 50 µM | IC50 (Cytochrome P450 2C8 [9]): 30 µM | IC50 (Cytochrome P450 2C9 [10]): > 50 µM | IC50 (Cytochrome P450 2C19 [11]): > 50 µM | Cmax [12]: 66 µM | EC50 (Hepatitis C virus): 0.003 µM | IC50 [13]: 0.013 µM | Activity (Rattus norvegicus [14]): Toxic | inhibition at 2 µM (hERG (KCNH2)): 6% | Activity (Rattus norvegicus [15]): Non-toxic | IC50 (Cytochrome P450 1A2 [16]): > 50 µM | IC50 (Cytochrome P450 2D6 [17]): > 50 µM | IC50 (Cytochrome P450 3A4 [18]): > 50 µM | Cmax [19]: 0.9 µM | IC50 (Cytochrome P450 2D4 [20]): > 50 µM | AUC [21]: 15 µM·h | Cmax [22]: 32 µM | Cmax [23]: 21 µM | Activity (Salmonella typhimurium [24]): Non-toxic | Activity (Rattus norvegicus [25]): Non-toxic | Cmax [26]: 1.3 µM | IC50 (Cytochrome P450 2C8 [27]): 21 µM | AUC [28]: 1090 µM·h | AUC [29]: 1040 µM·h | Stability (Cynomolgus monkey [30]): Stable | IC50 (Cytochrome P450 3A4 [31]): > 50 µM | AUC [32]: 375 µM·h | Stability (Cynomolgus monkey [33]): Stable | AUC [34]: 9 µM·h | IC50 (Cytochrome P450 2D4 [35]): > 50 µM | Cmax [36]: 65 µM | Cmax [37]: 2 µM | AUC [38]: 17 µM·h
